We go through 19 compounds from ChEMBL document CHEMBL3399930, “Rat hormone sensitive lipase inhibition by cyclipostins and their analogs” (Bioorg Med Chem, 2015).

In general, IC50 refers to the concentration needed to halve the response being measured.

The first assay has as its target T1, Hormone-sensitive lipase (Rattus norvegicus, UniProt P15304).
T1 sequence (P15304 whole entry): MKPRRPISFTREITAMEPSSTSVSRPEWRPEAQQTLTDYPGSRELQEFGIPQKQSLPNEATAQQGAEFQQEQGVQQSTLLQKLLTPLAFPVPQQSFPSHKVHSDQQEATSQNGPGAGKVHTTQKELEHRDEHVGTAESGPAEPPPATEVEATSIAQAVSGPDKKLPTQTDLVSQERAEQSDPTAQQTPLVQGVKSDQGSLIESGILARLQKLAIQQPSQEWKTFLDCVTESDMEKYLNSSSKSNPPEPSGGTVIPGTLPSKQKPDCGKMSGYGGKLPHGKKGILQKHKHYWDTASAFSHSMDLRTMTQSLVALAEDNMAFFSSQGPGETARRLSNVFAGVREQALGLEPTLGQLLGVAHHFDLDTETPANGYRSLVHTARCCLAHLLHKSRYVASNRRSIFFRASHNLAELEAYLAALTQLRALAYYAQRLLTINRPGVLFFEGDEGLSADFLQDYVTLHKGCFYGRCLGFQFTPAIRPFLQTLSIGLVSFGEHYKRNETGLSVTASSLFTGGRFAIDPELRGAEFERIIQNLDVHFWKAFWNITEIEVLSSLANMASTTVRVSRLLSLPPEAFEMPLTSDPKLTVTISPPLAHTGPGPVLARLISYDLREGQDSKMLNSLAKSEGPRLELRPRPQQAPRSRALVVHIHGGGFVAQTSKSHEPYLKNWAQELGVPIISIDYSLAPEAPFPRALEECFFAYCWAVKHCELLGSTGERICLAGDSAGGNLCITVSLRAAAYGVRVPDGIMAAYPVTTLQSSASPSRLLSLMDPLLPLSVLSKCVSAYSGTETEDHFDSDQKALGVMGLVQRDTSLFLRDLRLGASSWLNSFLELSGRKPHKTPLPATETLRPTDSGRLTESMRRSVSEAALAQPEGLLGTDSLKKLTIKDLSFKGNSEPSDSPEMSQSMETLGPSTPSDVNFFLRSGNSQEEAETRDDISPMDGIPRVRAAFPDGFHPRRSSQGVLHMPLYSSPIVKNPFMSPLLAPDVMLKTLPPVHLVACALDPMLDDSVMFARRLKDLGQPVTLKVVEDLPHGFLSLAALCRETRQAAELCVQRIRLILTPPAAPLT
In words: Irreversible inhibition of rat hormone sensitive lipase assessed as relative residual activity by kinetic analysis. An outline of the steps: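 Recombinant His-tagged rat HSL, no preincubation, added directly at 37°C to liposomes containing both [3H]triolein and inhibitor, at several inhibitor concentrations. Samples every 3–5 min over 30 min. Released oleic acid extracted and measured by scintillation. Residual activity versus inhibitor concentration and time fitted to an irreversible inactivation scheme (k-2 ≈ 0) to obtain binding and inactivation constants.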
In the case of `CCCCCCCCCCCCCCCCO[P@]1(=O)OC[C@@H]2COC(=O)C2=C(C)O1` (relative stereo), the Ki came to 0.04 µM.

The target of another assay is T1, Hormone-sensitive lipase. In words: Inhibition of rat hormone sensitive lipase assessed as oleic acid release from [3H]triolein by scintillation counting. The method, boiled down: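 His-tagged rat HSL expressed in baculovirus-infected Sf9 cells, Ni-NTA purified. Enzyme (20–100 nM) preincubated 30 min on ice with inhibitor-containing PC/PI liposomes, no triolein. Substrate: liposomes of 200 μM PC/PI (3:1 w/w) with 500 μM triolein plus 3H-triolein. Buffer: 25 mM Tris, 150 mM NaCl, 0.2 mM EDTA, 1 mM β-mercaptoethanol, pH 7.4, with 0.2% BSA. Run at 37°C. Samples taken every 10 min (6–8 points), oleate extracted and counted. IC50 is the inhibitor level giving 50% activity, in triplicate.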
`CCCCCCCCCCCCCCCCO[P@]1(=O)CC[C@@H]2COC(=O)C2=C(C)O1` (racemic): the IC50 was found to be 6.9 µM.

Regarding `CCCCCCCCCCCCCCCCCC[C@H]1CC[P@@](=O)(OC)OC(C)=C1C(=O)OC` (relative stereo), the 50% inhibitory concentration (IC50) was 27 µM.

On to `CCCCCCCCCCCCCCCO[P@]1(=O)CC[C@H]2COC(=O)C2=C(C)O1` (racemic), for which the half-maximal inhibitory concentration (IC50) was found to be 0.47 µM.

On to `CCCCCCCCCCCC[C@H]1CC[P@@](=O)(OC)OC(C)=C1C(=O)OC` (relative stereo), for which the IC50 was determined as 13.5 µM.

For `CO[P@]1(=O)OC[C@H]2COC(=O)C2=C(C)O1` (relative stereo) [CYCLOPHOSTIN], the IC50 is greater than 100 µM.

Turning to `CCCCCCCCCCCCCCCCCC[C@@H]1CC[P@@](=O)(OC)OC(C)=C1C(=O)OC` (relative stereo), the IC50 is greater than 100 µM.

Turning to `CO[P@]1(=O)OC[C@@H]2COC(=O)C2=C(C)O1` (relative stereo), the IC50 was greater than 100 µM.

Consider `CCCCCCCCCCCCCCCCO[P@]1(=O)OC[C@@H]2COC(=O)C2=C(C)O1` (relative stereo), for which the IC50 was found to be 0.025 µM.

Take `CCCCCCCCCCCCCCCCO[P@]1(=O)CC[C@H]2COC(=O)C2=C(C)O1` (racemic): the IC50 came to 0.36 µM.

As for `CCCCCCCCCCCCCCCC[C@@H]1CC[P@@](=O)(OC)OC(C)=C1C(=O)OC` (relative stereo), the IC50 turned out to be 60 µM.

In the case of `CCCCCCCCCCCCCCCO[P@]1(=O)OC[C@@H]2COC(=O)C2=C(C)O1` (racemic), the IC50 was 0.9 µM.

Regarding `CCCCCCCCCCCCCCCC[C@H]1CC[P@@](=O)(OC)OC(C)=C1C(=O)OC`, the IC50 came to 10 µM.

On to `CCCCCCCCCCCC[C@@H]1CC[P@@](=O)(OC)OC(C)=C1C(=O)OC` (relative stereo), for which the IC50 was 35 µM.

Regarding `CCCCCCCCCCCCCCCCO[P@]1(=O)OC[C@H]2COC(=O)C2=C(C)O1` (relative stereo), the IC50 turned out to be 0.42 µM.

Regarding `CO[P@@]1(=O)CC[C@H]2COC(=O)C2=C(C)O1` (relative stereo), the IC50 was 100 µM.

In the case of `CCCCCCCCCCCCCCCO[P@]1(=O)OC[C@H]2COC(=O)C2=C(C)O1` (racemic), the IC50 stood at 0.075 µM.

Take `CCCCCCCCCCCCCCCCOP1(=O)OC(C)=C(C(=O)OC)CCC1(F)F` (stereo not given): the IC50 was greater than 100 µM.

As for `CCCCCCCCCCCCCCCO[P@]1(=O)CC[C@@H]2COC(=O)C2=C(C)O1` (racemic), the 50% inhibitory concentration (IC50) was 0.45 µM.

On to `CCCCCCCCCCCCCCCCOP1(=O)OCCC(C(=O)OC)=C(C)O1` (stereo not given), for which the IC50 was determined as 0.06 µM.
